These results are taken from article PMC12412049 (Journal of controlled release : official journal of the …, 2025).

In data set [1] the test system is U87MG cells. The experiment in a line: In vitro uptake in U87MG cells. The class given is cell-based, human. As to conditions: for Uptake percentage dose (%AD), total / Uptake %AD, intracellular: mean ± SD; for Uptake %AD, intracellular: internalized fraction (1 M NaOH lysis); for Share of radioactivity internalized by cells: after co-incubation 4 h.
Data set [2] concerns U87MG tumor. The experiment in a line: In vivo radiotherapy in U87MG tumor-bearing mice. As to conditions: for Median survival: U87MG glioma-bearing mice; for Median survival / Tumor weight at the end of the treatment / Tumor volume: 66.6 MBq; for Tumor weight at the end of the treatment / Tumor volume: U87MG tumor-bearing mice, mean ± SD; for Tumor weight at the end of the treatment: 20 days post-treatment, n = 5/group.

Data set [3] concerns U87MG cells. Nature of the data set: CCK-8 cell viability of U87MG cells with radiolabeled compounds. As to conditions: 0.1 and 0.2 MBq.
Data set [4] has as its system U87MG cells. Nature of the data set: Intracellular GSH content measurement. As to conditions: 24 h co-incubation. In kind it is cell-based, human. Summed up: (§1)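 U87MG cells were seeded at 2 × 10^5 cells/well and grown 24 h at 37°C. They were then exposed 24 h in serum-free medium to PBS or to unlabeled or 64Cu-labeled peptide conjugate at 0, 25, 50 or 100 μM. Cells were PBS-washed, trypsinized, pelleted at 3000 rpm for 3 min and washed. Intracellular GSH (GSH/GSSG) and ROS were read with commercial kits. Values are mean ± SD.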

The subject of data set [5] is U87MG cells. Nature of the data set: Intracellular ROS level assay. As to conditions: 24 h co-incubation. In kind it is cell-based, human. Summed up:
as §1

The subject of data set [6] is U87MG tumor. The experiment in a line: PET imaging in U87MG tumor-bearing mice. The conditions noted are these: mouse, in vivo; for Tumor uptake (PET ROI analysis): iv, 7.4 MBq.
The test system of data set [7] is MCF-7 tumor. Set-up: species or system mice. The conditions noted are these: mouse, in vivo.
Data set [8] deals with U87MG tumor. Nature of the data set: Biodistribution study in U87MG tumor-bearing mice. As to conditions: mouse, in vivo.
Data set [9] has as its system MCF-7 tumor. Set-up: species or system mice. The conditions noted are these: mouse, in vivo, 72 h.
The subject of data set [10] is U87MG tumor. Nature of the data set: Tumor section staining. The class given is in vivo, mice. The conditions noted are these: tumor sections.
A further data set in a line: Critical micelle. The class given is physicochemical. As to conditions: pyrene fluorescent probe, tangent method; DP1R 0.1-100 μM, each with 1 mM GSH.
Data set [11] can be described thus: TEM morphology of self-assembled peptide. The class given is physicochemical. Summed up:
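Peptide was dissolved in water above its CMC, with or without 1 mM GSH added to mimic intracellular reducing conditions. Samples were incubated 10 min, applied to copper grids and air-dried overnight. Particle morphology and size were imaged by TEM, with size given as mean ± SD.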

The nature of data set [12]: DLS hydrodynamic diameter and zeta potential. The class given is physicochemical. As to conditions: mean ± SD.
Setting [13] is: 0.05 MBq, 4 h, 37°C, gamma counter.
The mark [14] stands for this setting: normalized to stained control (set as 1.0), mean ± SD.

As to `[Cl][64Cu][Cl]` [[^64Cu]CuCl2, reference compound], the “Uptake by U87MG cells (in words)” value in the data set on U87MG cells [1] (0.05-1 MBq, 4 h) is “Negligible uptake”. In the data set with U87MG tumor [2], the Median survival was 20 days and the “Tumor weight at the end of the treatment” value amounted to 2.36 ± 0.35 g. Besides, in the data set on U87MG cells [3], the “Cytotoxicity against tumor cells (in words)” value is “Neither 0.1 MBq nor 0.2 MBq free [^64Cu]CuCl2 demonstrated notable cytotoxicity”.
[^64Cu]Cu-DOTA-c(RGDyK) [[^64Cu]Cu-DR]: the “Uptake percentage dose (%AD), total” value in the data set with U87MG cells [1] (setting [13]) amounted to 1.56 ± 0.78 %AD. In the data set with U87MG cells [1] (0.05 MBq, 4 h), the “Uptake %AD, intracellular” value was 0.10 ± 0.02 %AD. Moreover, the “Share of radioactivity internalized by cells” value in the data set with U87MG cells [1] (0.05 MBq) turned out to be 87.82%. In addition, in the data set with U87MG tumor [2], the Median survival came to 26 days and the “Tumor weight at the end of the treatment” value is given as 0.87 ± 0.03 g. Besides, the Tumor volume in the data set with U87MG tumor [2] (twenty days after injection) worked out at 407.00 ± 66.34 mm^3.
As for “[^64Cu]Cu-DOTA-PEP1-c(RGDyK) (head to tail) [[^64Cu]Cu-DP1R]”, in the data set on U87MG cells [1] (0.05 MBq, 4 h), the “Uptake %AD relative to the [^64Cu]Cu-DR group” value worked out at 5.83 times and the “Uptake %AD, intracellular” value amounted to 8.27 ± 0.44 %AD. The “Uptake percentage dose (%AD), total” value in the data set with U87MG cells [1] (setting [13]) was 9.09 ± 0.48 %AD. In addition, in the data set on U87MG cells [1] (0.05 MBq), the “Share of radioactivity internalized by cells” value was 90.98%. The “Uptake percentage dose (%AD), total” value with U87MG cells [1] (0.1 MBq, 4 h) is reported as 7.50 ± 0.32 %AD. Besides, the “Effect on intracellular GSH (in words)” value with U87MG cells [4] is reported as “effectively reduce intracellular GSH”. In the data set on U87MG cells [5], the “Effect on intracellular ROS level (in words)” value is “enhance the ROS level”. Further, in the data set on U87MG tumor [6], the “Retention index (RI)” value is given as 21.90% (± 41.29%) and the “Tumor retention vs. control via PET imaging” value turned out to be 2 fold. Moreover, the “Tumor uptake (PET ROI analysis)” value in the data set on U87MG tumor [6] (4 h) is reported as 6.90 ± 0.98 %ID/g. Moreover, the “Tumor uptake (PET ROI analysis)” value in the data set on U87MG tumor [6] (72 h) was found to be 6.20 ± 1.61 %ID/g. For the same compound, the “Tumor uptake in MCF-7 subcutaneous tumor model (in words)” value with MCF-7 tumor [7] is reported as “no significant tumor uptake”. For the same compound, in the data set with U87MG tumor [8] (72 h), the “Blood pool uptake (biodistribution)” value amounted to 1.01± 0.5 %ID/g, the “Kidneys uptake (biodistribution)” value is 1.43 ± 0.09 %ID/g and the “Tumor uptake (biodistribution)” value is reported as 7.79 ± 1.08 %ID/g. Also, in the data set with MCF-7 tumor [9], the “Tumor uptake (biodistribution)” value is given as 0.47 ± 0.10 %ID/g. In the data set with U87MG tumor [2], the Median survival came out at 36 days and the “Tumor weight at the end of the treatment” value is listed as 0.25 ± 0.03 g. Moreover, in the data set with U87MG tumor [2] (twenty days after injection), the Tumor volume was 122.20 ± 19.92 mm^3, the “Tumor volume of PBS group relative to treated group” value worked out at 12.1 times and the “Tumor volume of [^64Cu]Cu-DR group relative to [^64Cu]Cu-DP1R group” value turned out to be 3.33 times. Also, in the data set on U87MG tumor [10], the “Apoptotic induction (TUNEL) vs PBS group” value is 101.6 fold. The “Ki-67 relative expression (proliferative activity)” value with U87MG tumor [10] (IHC, normalized to stained control (set as 1.0), mean ± SD) was 1.35 ± 0.17. Also, in the data set with U87MG tumor [10] (setting [14]), the “ROS relative fluorescence intensity” value was 7.87 ± 0.70, the “TUNEL relative fluorescence intensity (apoptosis)” value worked out at 140.21 ± 24.88 and the “γ-H2AX relative fluorescence intensity (DNA damage)” value is on record as 59.3 ± 11.49. In the data set with U87MG tumor [10] (vs PBS group), the “Decrease in Ki-67 index” value came out at 3.1 fold.
Consider “[^64Cu]Cu-DOTA-PEP2-c(RGDyK) (head to tail) [[^64Cu]Cu-DP2R]”, for which the figures for the “Tumor uptake (PET ROI analysis)” value in the data set on U87MG tumor [6] (4 h) and with U87MG tumor [6] (72 h) were 5.53 ± 0.36 %ID/g and 2.93 ± 0.36 %ID/g, respectively. For the same compound, the “Lower 72h tumor retention relative to DP1R probe” value with U87MG tumor [8] was found to be 58%. Also, in the data set with U87MG tumor [8] (72 h), the “Tumor uptake (biodistribution)” value came out at 3.28 ± 0.45 %ID/g.
Take “DOTA-PEP1-c(RGDyK) (head to tail) [DP1R]”: the “Critical micelle concentration (CMC)” value in the data set “Critical micelle” stood at 13.962 µM. Besides, the “Nanostructure formation under TEM” value in data set [11] (absence of GSH incubation) is “no nanostructure formation was observed”. The “Average diameter of micelle-like structures under TEM” value in [11] (in water above the CMC, 1 mM GSH, 10 min incubation, mean ± SD) was “approximately 27.55 ± 6.43 nm”. In addition, in data set [12] (DLS in PBS, after incubation with GSH), the Hydrodynamic diameter was 284.28 ± 27.99 nm. Also, the figures for the Zeta potential in [12] (after incubation with GSH) and in data set [12] (before incubation with GSH) were −36.43 ± 1.89 mV and 3.65 ± 0.49 mV, respectively. For the same compound, the results for the “Reduction of intracellular GSH levels” value in the data set on U87MG cells [4] (25 μM) and in the data set on U87MG cells [4] (100 μM) were 17% and “exceeding 52%”, respectively.
